From ChEMBL document CHEMBL1154124, “Vascular effects of different lipophilic components of "Danshen", a traditional Chinese medicine, in the isolated porcine coronary artery” (2008)
Calls of active or inactive are those of the source. No cut-off for these calls is given here.

Columns and labels:
Settings in all cases: Sus scrofa
Artery [1] = assay: Vasorelaxant activity in pig endothelium-intact coronary artery assessed as inhibition of U46619-induced contraction at 50 ug/ml; assay type: functional, tissue-based
Outline: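 Porcine coronary rings with endothelium in Krebs-Henseleit solution at 37 °C, gassed with 95% O2/5% CO2, held at 2 g resting tension and equilibrated 100 min. Each ring was contracted twice with KCl 30 mM and relaxed with bradykinin 1 µM. Test material as a PVP complex was given for 30 min, then cumulative U46619 0.1 nM–1 µM. Contraction was expressed as % of the mean KCl response, giving ED50 and Emax; n=8.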

Artery [2] = assay: Vasorelaxant activity in pig endothelium-intact coronary artery assessed as inhibition of U46619-induced contraction; assay type: functional
Outline: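 Endothelium-intact porcine coronary rings at 2 g resting tension in Krebs-Henseleit, 37 °C, gassed with 95% O2/5% CO2. Rings were discarded if the mean KCl 30 mM contraction was under 4 g or bradykinin relaxation under 40%. PVP K30-complexed sample was given for 30 min. Cumulative U46619 was then added (0.1 nM to 1 µM). ED50 and Emax use % of the mean KCl 30 mM contraction; n = 8, separate hearts.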

Artery [3] = assay: Vasorelaxant activity in pig endothelium-denuded coronary artery assessed as inhibition of 5-hydroxytryptamine-induced contraction at 15 ug/ml; assay type: functional, tissue-based
Outline: (§1)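 Endothelium-removed porcine coronary rings at 2 g resting tension in Krebs-Henseleit, 37 °C, 95% O2/5% CO2. Each ring was primed twice with KCl 30 mM and relaxed with bradykinin 1 µM. Test material, as a PVP K30 complex, was given for 30 min. Stepwise contractions were then made with 5-HT (10 nM to 10 µM), U46619 (0.1 nM to 1 µM) or KCl (10-70 mM). Tension is % of the mean of the two KCl 30 mM contractions; n = 7-11.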

Artery [4] = assay: Vasorelaxant activity in pig endothelium-denuded coronary artery assessed as inhibition of potassium chloride-induced contraction at 50 ug/ml; assay type: functional, tissue-based; outline: as §1
Artery [5] = assay: Vasorelaxant activity in pig endothelium-denuded coronary artery assessed as inhibition of U46619-induced contraction at 15 ug/ml; assay type: functional, tissue-based; outline: as §1
Artery [6] = assay: Vasorelaxant activity in pig endothelium-intact coronary artery assessed as reversible inhibition of U46619-induced contraction at 1 uM; assay type: functional, tissue-based

| Compound | Activity (Artery [1]) | Emax (Artery [2]) | Activity (Artery [3]) | Activity (Artery [4]) | Activity (Artery [5]) | Activity (Artery [6]) |
| --- | --- | --- | --- | --- | --- | --- |
| C[C@H]1COC2=C1C(=O)C(=O)c1c2ccc2c1CCCC2(C)C [CRYPTOTANSHINONE] | Active | 64.9% |  |  |  |  |
| CC1(C)CCCc2c1ccc1c2C(=O)C(=O)c2c(CO)coc2-1 [PRZEWAQUINONE A] |  | 29.2% | Active | Active | Active | Active |
| Cc1coc2c1C(=O)C(=O)c1c-2ccc2c1CCCC2(C)C [TANSHINONE IIA] | Active | 92.9% |  |  |  |  |
